Paper PMC4233149 (Clinical cancer research : an official journal of the …, 2014)
Marks after values point to notes of the source that are not given here.

Assay: Phase I safety and tolerability, weekly
Format: in vivo, human
Method in brief: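 Oral weekly dose escalation followed a 3+3 design (planned 90, 135, 200, 300mg, intermediate doses allowed), then a modified toxicity-probability-interval confirmation stage. A DLT was any drug-related CTCAE v3.0 ≥G4 hematological, ≥G3 febrile neutropenia or ≥G3 non-hematological toxicity. Safety visits, glucose, C-peptide and HbA1c monitoring followed a fixed schedule; AEs were graded by CTCAE v3.0.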

## NC1(c2ccc(-c3nc4ccn5c(=O)[nH]nc5c4cc3-c3ccccc3)cc2)CCC1 [MK-2206]
90mg QW, G1, all cycles
  Anorexia, number of AEs: 0 (0)
  Dermatitis acneiform, number of AEs: 0 (0)
  Diarrhea, number of AEs: 1 (1)
  Dry skin, number of AEs: 0 (0)
  Fatigue, number of AEs: 1 (1)
  Nausea, number of AEs: 0 (0)
  Pruritus, number of AEs: 0 (0)
  Rash (all rash terms collated), number of AEs: 0 (0)
  Stomatitis, number of AEs: 0 (0)
  Vomiting, number of AEs: 1 (1)
90mg QW, G1, cycle 1
  Anorexia, number of AEs: 0 (0)
  Dermatitis acneiform, number of AEs: 0 (0)
  Diarrhea, number of AEs: 1 (1)
  Dry skin, number of AEs: 0 (0)
  Fatigue, number of AEs: 1 (1)
  Nausea, number of AEs: 0 (0)
  Pruritus, number of AEs: 0 (0)
  Rash (all rash terms collated), number of AEs: 0 (0)
  Stomatitis, number of AEs: 0 (0)
  Vomiting, number of AEs: 1 (1)
135mg QW, G1, all cycles
  Anorexia, number of AEs: 0 (0)
  Dermatitis acneiform, number of AEs: 1 (1)
  Diarrhea, number of AEs: 0 (0)
  Dry skin, number of AEs: 0 (0)
  Dysgeusia, number of AEs: 0 (0)
  Fatigue, number of AEs: 0 (0)
  Nausea, number of AEs: 0 (0)
  Pruritus, number of AEs: 1 (1)
  Rash (all rash terms collated), number of AEs: 1 (1)
  Stomatitis, number of AEs: 0 (0)
  Vomiting, number of AEs: 0 (0)
135mg QW, G1, cycle 1
  Anorexia, number of AEs: 0 (0)
  Dermatitis acneiform, number of AEs: 1 (1)
  Diarrhea, number of AEs: 0 (0)
  Dry skin, number of AEs: 0 (0)
  Dysgeusia, number of AEs: 0 (0)
  Fatigue, number of AEs: 0 (0)
  Nausea, number of AEs: 0 (0)
  Pruritus, number of AEs: 1 (1)
  Rash (all rash terms collated), number of AEs: 1 (1)
  Stomatitis, number of AEs: 0 (0)
  Vomiting, number of AEs: 0 (0)
150mg QW, G1, all cycles
  Dermatitis acneiform, number of AEs: 0 (0)
  Diarrhea, number of AEs: 0 (0)
  Dry skin, number of AEs: 0 (0)
  Dysgeusia, number of AEs: 0 (0)
  Fatigue, number of AEs: 0 (0)
  Nausea, number of AEs: 0 (0)
  Pruritus, number of AEs: 0 (0)
  Rash (all rash terms collated), number of AEs: 0 (0)
  Stomatitis, number of AEs: 0 (0)
  Vomiting, number of AEs: 2 (2)
150mg QW, G1, cycle 1
  Dermatitis acneiform, number of AEs: 0 (0)
  Diarrhea, number of AEs: 0 (0)
  Dry skin, number of AEs: 0 (0)
  Dysgeusia, number of AEs: 0 (0)
  Fatigue, number of AEs: 0 (0)
  Nausea, number of AEs: 0 (0)
  Pruritus, number of AEs: 0 (0)
  Rash (all rash terms collated), number of AEs: 0 (0)
  Stomatitis, number of AEs: 0 (0)
  Vomiting, number of AEs: 2 (2)
150mg QW, G2, all cycles
  Anorexia, number of AEs: 0 (0)
  Dermatitis acneiform, number of AEs: 0 (0)
  Diarrhea, number of AEs: 0 (0)
  Dry skin, number of AEs: 0 (0)
  Dysgeusia, number of AEs: 0 (0)
  Fatigue, number of AEs: 0 (0)
  Nausea, number of AEs: 1 (1)
  Pruritus, number of AEs: 0 (0)
  Rash (all rash terms collated), number of AEs: 0 (0)
  Stomatitis, number of AEs: 0 (0)
  Vomiting, number of AEs: 0 (0)
150mg QW, G2, cycle 1
  Anorexia, number of AEs: 0 (0)
  Dermatitis acneiform, number of AEs: 0 (0)
  Diarrhea, number of AEs: 0 (0)
  Dry skin, number of AEs: 0 (0)
  Dysgeusia, number of AEs: 0 (0)
  Fatigue, number of AEs: 0 (0)
  Nausea, number of AEs: 1 (1)
  Pruritus, number of AEs: 0 (0)
  Rash (all rash terms collated), number of AEs: 0 (0)
  Stomatitis, number of AEs: 0 (0)
  Vomiting, number of AEs: 0 (0)
150mg QW, G3, all cycles
  Anorexia, number of AEs: 0 (0)
  Dermatitis acneiform, number of AEs: 0 (0)
  Diarrhea, number of AEs: 0 (0)
  Dry skin, number of AEs: 0 (0)
  Dysgeusia, number of AEs: 0 (0)
  Fatigue, number of AEs: 0 (0)
  Nausea, number of AEs: 0 (0)
  Pruritus, number of AEs: 0 (0)
  Rash (all rash terms collated), number of AEs: 3
  Stomatitis, number of AEs: 0 (0)
  Vomiting, number of AEs: 0 (0)
150mg QW, G3, cycle 1
  Anorexia, number of AEs: 0 (0)
  Dermatitis acneiform, number of AEs: 0 (0)
  Diarrhea, number of AEs: 0 (0)
  Dry skin, number of AEs: 0 (0)
  Dysgeusia, number of AEs: 0 (0)
  Fatigue, number of AEs: 0 (0)
  Nausea, number of AEs: 0 (0)
  Pruritus, number of AEs: 0 (0)
  Stomatitis, number of AEs: 0 (0)
  Vomiting, number of AEs: 0 (0)
150mg QW, G3, cycle 1, dose-limiting toxicity
  Rash (all rash terms collated), number of AEs: 1
200mg QW, G1, all cycles
  Anorexia, number of AEs: 1 (1)
  Dermatitis acneiform, number of AEs: 0 (0)
  Diarrhea, number of AEs: 2 (2)
  Dry skin, number of AEs: 1 (1)
  Dysgeusia, number of AEs: 0 (0)
  Nausea, number of AEs: 4 (4)
  Stomatitis, number of AEs: 2 (2)
  Vomiting, number of AEs: 2 (2)
200mg QW, G1, cycle 1
  Anorexia, number of AEs: 1 (1)
  Dermatitis acneiform, number of AEs: 0 (0)
  Diarrhea, number of AEs: 2 (2)
  Dry skin, number of AEs: 1 (1)
  Dysgeusia, number of AEs: 0 (0)
  Nausea, number of AEs: 4 (4)
  Stomatitis, number of AEs: 2 (2)
  Vomiting, number of AEs: 2 (2)
200mg QW, G2, all cycles
  Anorexia, number of AEs: 0 (0)
  Dermatitis acneiform, number of AEs: 0 (0)
  Diarrhea, number of AEs: 0 (0)
  Dry skin, number of AEs: 0 (0)
  Dysgeusia, number of AEs: 0 (0)
  Fatigue, number of AEs: 1 (1)
  Nausea, number of AEs: 1 (1)
  Rash (all rash terms collated), number of AEs: 4 (4)
  Stomatitis, number of AEs: 0 (0)
  Vomiting, number of AEs: 0 (0)
200mg QW, G2, cycle 1
  Anorexia, number of AEs: 0 (0)
  Dermatitis acneiform, number of AEs: 0 (0)
  Diarrhea, number of AEs: 0 (0)
  Dry skin, number of AEs: 0 (0)
  Dysgeusia, number of AEs: 0 (0)
  Fatigue, number of AEs: 1 (1)
  Nausea, number of AEs: 1 (1)
  Rash (all rash terms collated), number of AEs: 4 (4)
  Stomatitis, number of AEs: 0 (0)
  Vomiting, number of AEs: 0 (0)
200mg QW, G3, all cycles
  Anorexia, number of AEs: 0 (0)
  Dermatitis acneiform, number of AEs: 1^c (1)
  Diarrhea, number of AEs: 0 (0)
  Dry skin, number of AEs: 0 (0)
  Dysgeusia, number of AEs: 0 (0)
  Fatigue, number of AEs: 0 (0)
  Nausea, number of AEs: 0 (0)
  Pruritus, number of AEs: 0 (0)
  Rash (all rash terms collated), number of AEs: 3^c (3)
  Stomatitis, number of AEs: 0 (0)
  Vomiting, number of AEs: 0 (0)
200mg QW, G3, cycle 1
  Anorexia, number of AEs: 0 (0)
